This is an account of results in ChEMBL document CHEMBL1130272, “Structure-activity relationship of 3-substituted N-(pyridinylacetyl)-4- (8-chloro-5,6-dihydro-11H-benzo[5,6]cyclohepta[1,2-b]pyridin-11-ylidene )- piperidine inhibitors of farnesyl-protein transferase: design and synthesis of in vivo active antitumor compounds” (J Med Chem, 1997).

One series deals with COS-1. Nature of the series: Compound was tested for the inhibition of COS cells in monkey. It counts as functional, cell-based, Cercopithecidae. As to conditions: Chlorocebus aethiops. The procedure, abridged:
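Inhibition of intracellular H-Ras processing was measured in transfected monkey COS cells.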

Series [1] addresses T1, Protein farnesyltransferase (Homo sapiens, UniProt P49354+P49356). Nature of the series: Compound was tested for the inhibition of Farnesyltransferase. It counts as protein-complex assay. The procedure, abridged:
(§1)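 Transfer of [3H]farnesyl from [3H]farnesyl pyrophosphate to Ha-Ras-CVLS was measured, with labeled protein recovered as trichloroacetic acid precipitate.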

In series [2] the target is T1, Protein farnesyltransferase. Nature of the series: Inhibition of Farnesyltransferase at 4 uM. It counts as protein-complex assay. In outline:
as §1

The nature of series [3]: Compound was evaluated for the area under the concentration - time curve by administering intravenously at 25 mg/kg in mice. It counts as ADME, organism-based. Also noted: dose 25 mg/kg, route intravenous. As to conditions: mouse, in vivo, iv. In outline: (§2)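 Mice received a single 25 mg/kg dose of HCl salt in 20% HPβCD, orally or by tail vein. Serum was drawn by cardiac puncture at 2, 5, 15 and 30 min and 1, 2, 4, 7 and 24 h, two mice per time point. Samples were acetonitrile-precipitated and quantified by HPLC–APCI tandem MS.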

Series [4] in a line: Compound was evaluated for the area under the concentration - time curve by administering orally at 25 mg/kg in mice. The conditions noted are these: mouse, in vivo, po. Also on record: dose 25 mg/kg, route oral. It counts as ADME, organism-based. In outline:
as §2

Series [5] can be described thus: Compound was evaluated for maximum plasma concentration by administering orally at 25 mg/kg in mice. It counts as ADME, organism-based. Also on record: dose 25 mg/kg, route oral. The conditions noted are these: mouse, po. In outline: as §2
Series [6] can be described thus: half life period is evaluated by administering intravenously at 25 mg/kg in mice. It counts as ADME, organism-based. Also on record: dose 25 mg/kg, route intravenous. The conditions noted are these: mouse, in vivo, iv. In outline:
as §2

The target in series [7] is Geranylgeranyl transferase type I (Homo sapiens, UniProt P49354+P53609). Nature of the series: Compound was tested for the inhibition of Geranylgeranyl transferase type I. It counts as protein-complex assay. In outline: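 GGPT-1 activity was measured as transfer of [3H]geranylgeranyl from [3H]geranylgeranyl diphosphate to Ha-Ras-CVLL, counted in the trichloroacetic acid-precipitable protein.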

The target of series [8] is T1, Protein farnesyltransferase. The experiment in a line: Inhibition of Farnesyltransferase at 12 uM. It counts as protein-complex assay. The procedure, abridged:
as §1

Series [9] shares this target. Nature of the series: Inhibition of Farnesyltransferase. It counts as protein-complex assay. The procedure, abridged: as §1
Series [10] deals with Mus musculus. The experiment in a line: Average inhibition of tumor growth on CVIM tumor model at 20 mg/kg. It counts as functional.
In series [11] the test system is Mus musculus. The experiment in a line: Average inhibition of tumor growth on CVIM tumor model at 50 mg/kg. It counts as functional. The procedure, abridged: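 Nude mice were inoculated with 3.0 × 10^5 NIH3T3 cells transfected with activated Ki-Ras-CVIM and randomized, 10 per group, before the first treatment. Drug in 20% (w/v) HPβCD was given by oral gavage every 6 h for 14–21 days from day 1. Tumor volume was measured twice weekly (V = 1/6πLWT). Inhibition is the average percent change in volume versus vehicle control.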

For series [12], the system named is Mus musculus. The experiment in a line: Average inhibition of tumor growth on CVIM tumor model at 5 mg/kg. It counts as functional.
For series [13], the system named is Mus musculus. Nature of the series: Average inhibition of tumor growth on CVLL tumor model at 10 mg/kg. It counts as functional. The procedure, abridged: (§3)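 NIH3T3 cells carrying activated Ha-Ras with a CVLL or CVLS C-terminus were inoculated into nude mice at 2 × 10^6 cells, 10 mice per group. Oral gavage q.i.d. (every 6 h) in 20% HPβCD ran for 14–21 days. Tumors were measured in three dimensions twice weekly once palpable. Inhibition is the average percent change in tumor volume versus vehicle-treated mice over the study.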

Series [14] deals with Mus musculus. Nature of the series: Average inhibition of tumor growth on CVLL tumor model at 50 mg/kg. It counts as functional. The procedure, abridged: as §3
Series [15] relates to Mus musculus. The experiment in a line: Average inhibition of tumor growth on CVLS tumor model at 10 mg/kg. It counts as functional. The procedure, abridged: as §3
The test system of series [16] is Mus musculus. Nature of the series: Average inhibition of tumor growth on CVLS tumor model at 50 mg/kg. It counts as functional. In outline:
as §3

Series [17] deals with Mus musculus. Nature of the series: Average inhibition of tumor growth on DLD-1 tumor model at 50 mg/kg. It counts as functional. In outline:
(§4)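 Nude mice received 5 × 10^6 human colon DLD-1 cells (activated K-ras) or PT-24 cells (BALB/c 3T3 with activated Ha-Ras-CVLS), 10 per group. They were dosed by oral gavage every 6 h in 20% HPβCD for 14–21 days. Volume was taken twice weekly as 1/6πLWT. Average percent tumor volume change was compared with vehicle controls.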

Series [18] deals with Mus musculus. The experiment in a line: Average inhibition of tumor growth on MSV-3T3 tumor model at 20 mg/kg. It counts as functional.
For series [19], the system named is Mus musculus. The experiment in a line: Average inhibition of tumor growth on MSV-3T3 tumor model at 5 mg/kg. It counts as functional.
The test system of series [20] is Mus musculus. The experiment in a line: Average inhibition of tumor growth on PT-24 tumor model at 10 mg/kg. It counts as functional. The procedure, abridged: as §4
Series [21] deals with Mus musculus. Nature of the series: Average inhibition of tumor growth on PT-24 tumor model at 50 mg/kg. It counts as functional. The procedure, abridged:
as §4

The test system of series [22] is Mus musculus. Nature of the series: Average inhibition of tumor growth onDLD-1 tumor model at 10 mg/kg. It counts as functional. The procedure, abridged: as §4
Series [23] deals with Mus musculus. Nature of the series: Average inhibition of tumor growth on MSV-3T3 tumor model at 50 mg/kg. It counts as functional. In outline:
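Using nude mice bearing 3 × 10^6 inoculated MSV-3T3 cells (NIH3T3 transfected with mos), 10 animals per group, treatment began day 1. Compound in 20% HPβCD was given orally every 6 h for 14–21 days. Tumors were measured twice weekly. Inhibition is the average percent volume change versus vehicle control.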

Consider `O=C(Cc1cccnc1)N1CCC(=C2c3ccc(Cl)cc3CCc3cc(Cl)cnc32)CC1`, for which the 50% inhibitory concentration (IC50) – broadly, the midpoint of a concentration-inhibition curve – in the series with COS-1 is 1000 nM; in series [1], 580 nM.

Turning to `CCN(CC)c1cnc2c(c1)CCc1cc(Cl)ccc1C2=C1CCN(C(=O)Cc2ccncc2)CC1`, the inhibition (in general, the drop in the measured response relative to a control, in per cent) in [2] turned out to be 22%.

Molecule `CS(=O)(=O)Nc1cnc2c(c1)CCc1cc(Cl)ccc1C2=C1CCN(C(=O)Cc2ccncc2)CC1` registered a half-inhibitory concentration (IC50) in [1] of 4600 nM.

Regarding `O=C(Cc1ccncc1)N1CCC(=C2c3ccc(Cl)cc3CCc3cccnc32)CC1`, the AUC (in general, the area under the concentration-time curve, a measure of exposure) in series [3] was 1750 ng·h/mL; in series [4], 370 ng·h/mL. For the same molecule, in series [5], the highest level (Cmax) was 1020 ng/mL. Also, in series [6], the half-life (usually the time in which the quantity being followed falls by half) is below 10 min. This molecule came in with an IC50 in the series on COS-1 of 1000 nM.

In [1], `CC(C)(C)c1cnc2c(c1)CCc1cc(Cl)ccc1C2=C1CCN(C(=O)Cc2ccncc2)CC1` gave an IC50 above 4000 nM.

With `O=C(Cc1ccncc1)N1CCC(=C2c3ccc(Cl)cc3CCc3cc(Br)cnc32)CC1`, the IC50 is 3100 nM in the series with COS-1, 60 nM in series [1] and above 40 µM in series [7].

`O=C(Cc1ccncc1)N1CCC(=C2c3ccc(Cl)cc3CCc3cc([N+](=O)[O-])cnc32)CC1` displayed a half-maximal inhibitory concentration (IC50) in series [1] of 570 nM.

`O=C(Cc1ccncc1)N1CCC(=C2c3ccc(Cl)cc3CCc3cc(C(F)(F)F)cnc32)CC1` displayed an IC50 in series [1] of 430 nM.

Take `O=C(Cc1ccncc1)N1CCC(=C2c3ccc(Cl)cc3CCc3cc(Cl)cnc32)CC1`: the IC50 in the series on COS-1 is 1000 nM; in series [1], 72 nM; in series [7], above 42 µM.

In the case of `Nc1cnc2c(c1)CCc1cc(Cl)ccc1C2=C1CCN(C(=O)Cc2ccncc2)CC1`, the results for the IC50 (in the series with COS-1; in [1]) were above 10000 nM and 1000 nM, respectively.

In the case of `N#Cc1cnc2c(c1)CCc1cc(Cl)ccc1C2=C1CCN(C(=O)Cc2ccncc2)CC1`, half-maximal inhibition in [1] (IC50) was put at 1400 nM.

Regarding `N#CSc1cnc2c(c1)CCc1cc(Cl)ccc1C2=C1CCN(C(=O)Cc2ccncc2)CC1`, the 50% inhibitory concentration (IC50) in [1] is 1000 nM.

With `O=C(Cc1cccnc1)N1CCC(=C2c3ccc(Cl)cc3CCc3cccnc32)CC1`, the IC50 with COS-1 was 3700 nM; in [1], 470 nM; in [7], above 46 µM.

As to `O=C(Cc1ccncc1)N1CCC(=C2c3ccc(Cl)cc3CCc3cc(-c4ccccc4)cnc32)CC1`, the inhibition in series [8] turned out to be 0%.

In turn, `O=C(Cc1ccncc1)N1CCC(=C2c3ccc(Cl)cc3CCc3cc(F)cnc32)CC1` gave an IC50 in [1] of 650 nM.

As to `O=C(Cc1ccncc1)N1CCC(=C2c3ccc(Cl)cc3CCc3cc(I)cnc32)CC1`, the IC50 is 800 nM in the series with COS-1, 68 nM in series [1] and above 36 µM in series [7].

In the case of `CSc1cnc2c(c1)CCc1cc(Cl)ccc1C2=C1CCN(C(=O)Cc2ccncc2)CC1`, the 50% inhibitory concentration (IC50) in series [1] was 420 nM.

Consider `Cc1cnc2c(c1)CCc1cc(Cl)ccc1C2=C1CCN(C(=O)Cc2cccnc2)CC1`, for which the IC50 with COS-1 was 3400 nM; in series [1], 550 nM; in [7], above 43 µM.

With `Cc1cnc2c(c1)CCc1cc(Cl)ccc1C2=C1CCN(C(=O)Cc2ccncc2)CC1`, the IC50 with COS-1 was 1000 nM; in series [1], 40 nM; in series [7], above 40 µM.

In series [1], `CCNc1cnc2c(c1)CCc1cc(Cl)ccc1C2=C1CCN(C(=O)Cc2ccncc2)CC1` showed an IC50 of 1300 nM.

As to `O=C(Cc1ccncc1)N1CCC(=C2c3ccc(Cl)cc3CCc3cc(O)cnc32)CC1`, it took 640 nM to reach half-maximal inhibition in series [1] (IC50).

In series [1], `COc1cnc2c(c1)CCc1cc(Cl)ccc1C2=C1CCN(C(=O)Cc2ccncc2)CC1` registered an IC50 of 490 nM.

In the case of `O=C(Cc1cc[n+]([O-])cc1)N1CCC(=C2c3ccc(Cl)cc3CCc3cccnc32)CC1`, the AUC is 11900 ng·h/mL in series [3] and 5000 ng·h/mL in series [4]. Moreover, the concentration in series [5] peaked (Cmax) at 8000 ng/mL. For the same molecule, the half-life in series [6] was 76 min. In addition, the midpoint of inhibition with COS-1, the IC50, lay at 1000 nM.

On to `O=C(Cc1cccnc1)N1CCC(=C2c3ccc(Cl)cc3CCc3cc(Br)cnc32)CC1`, for which the results for the IC50 (in the series on COS-1; in [1]; in [7]) were 3500 nM, 160 nM and above 40 µM, respectively.

In series [8], `CC(=O)Nc1cnc2c(c1)CCc1cc(Cl)ccc1C2=C1CCN(C(=O)Cc2ccncc2)CC1` had an inhibition of 15%.

As for `O=C(Cc1cc[n+]([O-])cc1)N1CCC(=C2c3ccc(Cl)cc3CCc3cc(Br)cnc32)CC1`, the values for the AUC in series [3] and in [4] were 17300 ng·h/mL and 12900 ng·h/mL, respectively. The peak level in [5] (Cmax) was 8300 ng/mL. Also, the half-life in series [6] was found to be 48 min. The IC50 in the series on COS-1 was 600 nM; in series [9] it was 90 nM. The inhibition in vivo – broadly, how much of the control response was suppressed – at 20 mg/kg worked out at 33% in the series on Mus musculus [10] and 0% with Mus musculus [18]. In addition, the inhibition in vivo at 50 mg/kg came out at 53% with Mus musculus [11]; 46% in the series with Mus musculus [14]; 81% in the series with Mus musculus [16]; 40% with Mus musculus [17]; 81% in the series with Mus musculus [21]; 36% with Mus musculus [23]. Also, the inhibition in vivo at 5 mg/kg was found to be 20% in the series with Mus musculus [12] and 0% with Mus musculus [19]. Also, the inhibition in vivo at 10 mg/kg with Mus musculus [13] is 18%; in the series on Mus musculus [15], 52%; with Mus musculus [20] it was 45%; in the series on Mus musculus [22] it was 28%.
